High-throughput results (PubChem)
PABP1 MLLE inh: inhibitors of PABP1 MLLE–PAM2 peptide binding, primary screen, biochemical, fluorescence polarization, FITC-PAM2, GST-MLLE; AID 588489, 2011; Polyadenylate-binding protein 1 (Homo sapiens), P11940; inhibition, % at 20 µM; hit rate 0.36% among 360,000; in the data active = inhibition above about 35%, passing the limit was not always enough;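 note: plate controls were DMSO wells with GST-MLLE for no effect and wells lacking GST-MLLE protein for full effect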
Target sequence (P11940 whole entry, looked up): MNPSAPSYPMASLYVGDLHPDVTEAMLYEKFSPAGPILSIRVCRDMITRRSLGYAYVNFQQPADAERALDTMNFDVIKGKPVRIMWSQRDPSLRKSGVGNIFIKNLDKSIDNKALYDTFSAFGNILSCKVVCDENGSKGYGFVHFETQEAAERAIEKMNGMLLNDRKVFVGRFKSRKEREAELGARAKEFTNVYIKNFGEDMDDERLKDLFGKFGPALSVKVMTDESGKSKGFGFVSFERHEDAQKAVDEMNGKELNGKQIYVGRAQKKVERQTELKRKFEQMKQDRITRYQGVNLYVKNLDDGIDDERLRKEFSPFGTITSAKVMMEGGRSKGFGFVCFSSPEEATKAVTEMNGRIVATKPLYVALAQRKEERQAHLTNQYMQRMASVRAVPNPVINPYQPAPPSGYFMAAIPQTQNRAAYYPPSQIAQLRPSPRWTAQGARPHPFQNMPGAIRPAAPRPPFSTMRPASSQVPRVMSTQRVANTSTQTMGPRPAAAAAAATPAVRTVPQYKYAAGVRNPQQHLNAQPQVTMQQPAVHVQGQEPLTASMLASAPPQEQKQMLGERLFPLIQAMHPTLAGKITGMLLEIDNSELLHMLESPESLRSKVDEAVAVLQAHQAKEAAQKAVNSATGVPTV
SKN-1 block: suppressors of acrylamide-induced Pgst-4::GFP reporter in worms, primary screen, SKN-1 inhibitor project, whole organism, uHTS, GFP/RFP fluorescence ratio, strain VP596; AID 624304, 2012; hit rate 0.49% among 360,000; C. elegans VP596 Pgst-4::GFP/RFP ratio, 24 h; inhibition, % at 21.8 µM;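 active = interference check ratio from 0.5 to 1.5 plus GFP to RFP signal ratio inhibition reaching or exceeding a fixed threshold, cut at about 30% in these data, passing the limit was not always enough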
eIF4H inh: human eIF4H binding inhibitors, primary screen, translation initiation inhibitor project, biochemical, uHTS, fluorescence polarization; inhibition, % at 35 µM; hit rate 0.94% among 290,000; AID 2012, 2009; eIF4H fluorescence polarization binding assay;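 note: calls also rest on retests at 20 µM and on dose response follow-up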
MT1-MMP act inh: blockers of MT1-MMP proenzyme processing, primary screen, HT1080 RFP-PRO-GFP cells, GFP/RFP fluorescence. AID 651647, 2012. GFP/RFP ratio change, % at 20 µM. hit rate 0.061% among 360,000. GFP/RFP ratio fluorescence, overnight; percent of plate control window, DMSO zero. Matrix metalloproteinase-14 (Homo sapiens), P50281;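 active = GFP/RFP ratio change of at least 30% with cell ATP level not reduced by more than half and red fluorescence within 50% of control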
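system = RFP-PRO-GFP reporter HT1080 cells | dosing = 20 µM single dose, 1% DMSO | timing = overnight cell settling, then overnight compound exposure, 37 °C, 5% CO2 | read-out basis = GFP/RFP fluorescence ratio | controls = DMSO and RFP-L50D-GFP cell wells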
PABP FP inh: PABP poly(A) RNA binding inhibitors, primary screen, biochemical, fluorescence polarization, uHTS; calls only at 35 µM; Polyadenylate-binding protein 1 (Homo sapiens), P11940; hit rate 1% among 290,000;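 note: calls also rest on retests at 20 µM and on dose response follow-up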
* = called active by the depositor. Shown are actives, neighbours in structure and some others; about 1.8% of the full set was active somewhere. Unless noted, the rule behind the calls is not given here.

Results for COc1ccc2[nH]c(=O)c(CN(C3CCCCC3)C(c3nnnn3Cc3ccco3)C(C)C)cc2c1 (stereo unspecified) ?
PABP1 MLLE inh: -24; SKN-1 block: 8; eIF4H inh: 63*; MT1-MMP act inh: -25; PABP FP inh: active

Results for CC(=O)NC(Cc1ccc(F)cc1)C(=O)N1CCN(C(=O)NCc2ccccc2)CC1 (stereo unspecified) ?
PABP1 MLLE inh: 1; SKN-1 block: 49*; eIF4H inh: -10; MT1-MMP act inh: 10; PABP FP inh: inactive

Results for CCOc1ccccc1NC(=O)C(c1ccccc1)N1CCN(CC(=O)N2CCCC2)CC1 (stereo unspecified) ?
PABP1 MLLE inh: 3; SKN-1 block: 18; MT1-MMP act inh: 11

How did NC(=S)NN=Cc1ccc(-c2ccc(S(=O)(=O)Nc3ncccn3)cc2)o1 do in these assays?
PABP1 MLLE inh: 5; SKN-1 block: -6; MT1-MMP act inh: -5

What do the screens show for `c1ccc(-c2cc3nccc(-c4ccccn4)n3n2)cc1`?
PABP1 MLLE inh: 3; SKN-1 block: 39*; eIF4H inh: -3; MT1-MMP act inh: -1; PABP FP inh: inactive

How did CCOC(=O)c1c(CSc2ccc(C)cc2)n(C)c2cc(Br)c(O)c(CN(C)C)c12 do in these assays?
PABP1 MLLE inh: 100*; SKN-1 block: 9; eIF4H inh: 18; MT1-MMP act inh: 0; PABP FP inh: inactive

What do the screens show for `NC1=NC(=O)/C(=C\c2ccc(O)c([N+](=O)[O-])c2)S1`?
PABP1 MLLE inh: 27; SKN-1 block: -4; eIF4H inh: 0; MT1-MMP act inh: 5; PABP FP inh: inactive

Results for Cc1ccc(OCc2ccc(C(=O)Nc3nccs3)o2)cc1C ?
PABP1 MLLE inh: 3; SKN-1 block: 56*; eIF4H inh: -5; MT1-MMP act inh: 2; PABP FP inh: inactive

What do the screens show for `Cc1ccc(Cl)cc1NC(=O)CON=C(N)c1ccccc1`?
PABP1 MLLE inh: -16; SKN-1 block: 3; MT1-MMP act inh: 12

How did Cc1cccc(OC(=O)n2c(=S)oc3cc(Cl)ccc32)c1 do in these assays?
PABP1 MLLE inh: -75; SKN-1 block: 7; eIF4H inh: inconclusive; MT1-MMP act inh: 8; PABP FP inh: active

How did Cc1cc(Cl)ccc1NC(=S)Nc1cccnc1 do in these assays?
PABP1 MLLE inh: 38*; SKN-1 block: -15; eIF4H inh: 1; MT1-MMP act inh: 2; PABP FP inh: inactive

Results for O=C(NC(NC(=S)Nc1c(Cl)cc(Cl)cc1Cl)C(Cl)(Cl)Cl)OCc1ccccc1 (stereo unspecified) ?
PABP1 MLLE inh: 39*; SKN-1 block: 14; eIF4H inh: -13; MT1-MMP act inh: -24; PABP FP inh: inactive

How did Cc1cc(Cl)ccc1C(=O)C1CCCN(C(=O)c2cnn(C(C)C)c2)C1 (stereo unspecified) do in these assays?
PABP1 MLLE inh: 0; SKN-1 block: 17; eIF4H inh: 6; MT1-MMP act inh: 0; PABP FP inh: inactive

Results for COc1ccccc1C(=O)Nc1ccc2c(c1)nc(CCNC(=O)c1ccccc1)n2C ?
PABP1 MLLE inh: 17; SKN-1 block: 42*; eIF4H inh: -9; MT1-MMP act inh: -1; PABP FP inh: inactive

What do the screens show for `Cc1ccc(C)c(-n2c(CNC(=O)c3ccco3)nnc2SCC(=O)N2CCc3ccccc32)c1`?
PABP1 MLLE inh: -11; SKN-1 block: 39*; eIF4H inh: 3; MT1-MMP act inh: 0; PABP FP inh: inactive

How did Cc1cc2cc(CNC(=O)C(C)Oc3ccccc3)ccc2n1C (stereo unspecified) do in these assays?
PABP1 MLLE inh: 26; SKN-1 block: 55; eIF4H inh: 73; MT1-MMP act inh: 50; PABP FP inh: active

What do the screens show for `COc1ccc(OCC(=O)Nc2ccccc2C(=O)N2CCOCC2)cc1`?
PABP1 MLLE inh: -11; SKN-1 block: 3; eIF4H inh: active; MT1-MMP act inh: -1; PABP FP inh: active

How did O=C(CSc1nccn(-c2ccc(Br)cc2)c1=O)Nc1ccccc1F do in these assays?
PABP1 MLLE inh: 35; SKN-1 block: 13; MT1-MMP act inh: 3

What do the screens show for `COC(=O)c1ccc(CSc2nc3ccccc3o2)cc1`?
PABP1 MLLE inh: -2; SKN-1 block: 40*; eIF4H inh: -6; MT1-MMP act inh: 10; PABP FP inh: inactive

What do the screens show for `COc1ccc(C(=O)Nc2ccc(S(=O)(=O)Nc3nccc(C)n3)cc2)cc1[N+](=O)[O-]`?
PABP1 MLLE inh: 6; SKN-1 block: 9; eIF4H inh: 14; MT1-MMP act inh: -2; PABP FP inh: inactive

Results for CCOC(=O)C1CCN(C(=O)C2CCN(S(=O)(=O)c3cccc4nsnc34)CC2)CC1 ?
PABP1 MLLE inh: -1; SKN-1 block: 12; eIF4H inh: -2; MT1-MMP act inh: -1; PABP FP inh: inactive

Results for Cc1cccc(NC(=O)CSc2nnc(-c3ccncc3)n2CC2CCCO2)c1 (stereo unspecified) ?
PABP1 MLLE inh: -5; SKN-1 block: 6; eIF4H inh: 4; MT1-MMP act inh: 1; PABP FP inh: inactive

How did Cc1ccc(O)c(NC(=S)NC(=O)/C=C/c2ccccc2)c1 do in these assays?
PABP1 MLLE inh: 41*; SKN-1 block: 6; eIF4H inh: 7; MT1-MMP act inh: 2; PABP FP inh: inactive

How did C[C@@H]1CCCCO[C@@H](CN(C)C(=O)C2CCCCC2)[C@@H](C)CN([C@H](C)CO)C(=O)c2cc(NC(=O)NC3CCCCC3)ccc2O1 do in these assays?
PABP1 MLLE inh: 0; SKN-1 block: -17; MT1-MMP act inh: -2

How did CS(=O)(=O)N1N=C(c2cccs2)CC1c1ccccc1O (stereo unspecified) do in these assays?
PABP1 MLLE inh: -10; SKN-1 block: 41*; eIF4H inh: 59*; MT1-MMP act inh: -9; PABP FP inh: active

What do the screens show for `O=S(=O)(Nc1ccc(C(F)(F)F)cc1)c1cnc[nH]1`?
PABP1 MLLE inh: -6; SKN-1 block: 38*; eIF4H inh: -2; MT1-MMP act inh: -6; PABP FP inh: inactive

How did COC(=O)Cn1ncn2cccc2c1=O do in these assays?
PABP1 MLLE inh: -3; SKN-1 block: -5; eIF4H inh: -9; MT1-MMP act inh: 2; PABP FP inh: inactive

How did Fc1ccc(-[n+]2nc(Nc3ccccc3)sc2-c2cccc(Cl)c2Cl)cc1 do in these assays?
PABP1 MLLE inh: 50*; SKN-1 block: -22; eIF4H inh: -8; MT1-MMP act inh: -4; PABP FP inh: inactive

How did O=C(O)C1(S(=O)(=O)c2ccc(Cl)cc2)CCC1 do in these assays?
PABP1 MLLE inh: -8; SKN-1 block: 8; eIF4H inh: -4; MT1-MMP act inh: -1; PABP FP inh: inactive

What do the screens show for `NC(=O)c1cc(S(=O)(=O)N2CCCC2)ccc1OCCOc1ccccc1F`?
PABP1 MLLE inh: 12; SKN-1 block: 12; MT1-MMP act inh: -14

How did COc1ccc(OC(F)(F)F)cc1CC1(C)C(=O)Nc2ccc(-c3ccsc3)cc21 (stereo unspecified) do in these assays?
PABP1 MLLE inh: -22; SKN-1 block: 14; MT1-MMP act inh: -13
